Source: ChEMBL document CHEMBL1145796, “Neuromuscular blocking activity and therapeutic potential of mixed-tetrahydroisoquinolinium halofumarates and halosuccinates in rhesus monkeys” (2003)

Assays:
[1] = Time from injection to 95% recovery of the twitch response at the ED95 dose in male Rhesus monkey.; assay type: functional, Cercopithecidae
Method in brief: (§1)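 Anesthetized, ventilated male rhesus monkeys received sequential iv bolus doses with extensor digitorum twitch recorded. Onset is injection to peak twitch inhibition. Duration is injection to 95% twitch recovery. Values at the ED95 were read from plots of onset or duration vs dose. Means ± SE across animals.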

[2] = Dose required for 41% suppression of the twitch response at the extensor digitorum in male Rhesus monkey; assay type: functional; conditions: Cercopithecidae
Method in brief: (§2)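 Adult male rhesus monkeys (8–15 kg) under ketamine (5 mg/kg i.m.) and pentobarbital (2–5 mg/kg iv) induction, then N2O 60%/O2 40%/halothane 0.5–1%, ventilated, core temperature 37–38 °C. Twitch of extensor digitorum was recorded after ≥20 min stable baseline. Sequential iv bolus doses from 0.03 to 6.4 mg/kg. Per-animal ED95 came from log-probability regression of dose vs % block. Other lines give the single dose tested with its % block.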

[3] = Time from injection to peak inhibition of twitch response at the ED95 dose in male Rhesus monkey.; assay type: functional, Cercopithecidae; method in brief: as §1
[4] = Dose required for 93% suppression of the twitch response at the extensor digitorum in male Rhesus monkey; assay type: functional; conditions: Cercopithecidae; method in brief: as §2
[5] = Selectivity index is changes in heart rate(cv dose) to the suppression of twitch response (ED95) in male Rhesus monkey; assay type: functional, Cercopithecidae
Method in brief: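 Same anesthetized male rhesus preparation, with blood pressure, heart rate and EKG recorded alongside twitch during sequential iv doses up to 6.4 mg/kg. Cardiovascular threshold dose is the dose giving ≥10% change in heart rate or mean arterial pressure. Index = mean threshold dose / mean ED95 (extensor digitorum).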

[6] = Dose required for 80% suppression of the twitch response at the extensor digitorum in male Rhesus monkey; assay type: functional; conditions: Cercopithecidae; method in brief: as §2
[7] = Dose required for 95% suppression of the twitch response at the extensor digitorum in male Rhesus monkey.; assay type: functional, Cercopithecidae; conditions: Cercopithecidae; read-out: ED95; method in brief: as §2
[8] = Time from injection to peak inhibition of twitch response at a dose of 0.2 mg/kg in male Rhesus monkey was evaluated; assay type: functional, Cercopithecidae
Method in brief: (§3)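 Single iv bolus of 0.2 or 0.4 mg/kg in anesthetized, ventilated male rhesus monkeys, with extensor digitorum twitch recorded. Onset taken from injection to peak twitch inhibition at the given dose. Means ± SE, N = number of animals.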

[9] = Time from injection to peak inhibition of twitch response at a dose of 0.4 mg/kg in male Rhesus monkey was evaluated; assay type: functional, Cercopithecidae; method in brief: as §3
[10] = Time from injection to 95% recovery of twitch response at a dose of 0.2 mg/kg in male Rhesus monkey was evaluated
[11] = Time from injection to 95% recovery of twitch response at a dose of 0.4 mg/kg in male Rhesus monkey was evaluated
[12] = Dose required for 91% suppression of the twitch response at the extensor digitorum in male Rhesus monkey; assay type: functional; conditions: Cercopithecidae; method in brief: as §2
[13] = Dose required for 100% suppression of the twitch response at the extensor digitorum in male Rhesus monkey; assay type: functional; conditions: Cercopithecidae; method in brief: as §2

Which Duration [1] does the source give for COc1cc2c(cc1OC)[C@H](c1cc(OC)c(OC)c(OC)c1)[N@@+](C)(CCCOC(=O)/C(Cl)=C/C(=O)OCCC[N@+]1(C)CCc3cc(OC)c(OC)c(OC)c3[C@H]1Cc1cc(OC)c(OC)c(OC)c1)CC2.COc1cc2c(cc1OC)[C@H](c1cc(OC)c(OC)c(OC)c1)[N@@+](C)(CCCOC(=O)/C=C(\Cl)C(=O)OCCC[N@+]1(C)CCc3cc(OC)c(OC)c(OC)c3[C@H]1Cc1cc(OC)c(OC)c(OC)c1)CC2.[Cl-].[Cl-].[Cl-].[Cl-] here?
Its Duration is 6.5 min.

What about the ED95 [2] of the same compound?
Its ED95 is 0.05 mg/kg.

And the Onset [3]?
The Onset was 145 s.

For COc1cc(C2c3c(cc(OC)c(OC)c3OC)CC[N@@+]2(C)CCCOC(=O)/C(Cl)=C/C(=O)OCCC[N@+]2(C)CCc3cc(OC)c(OC)c(OC)c3[C@H]2c2cc(OC)c(OC)c(OC)c2)cc(OC)c1OC.[Cl-].[Cl-] (some centres undefined), which Duration [1] is on record?
The Duration was 3.6 min.

What about the ED95 [4] of the same compound?
Its ED95 is 2 mg/kg.

And the Onset [3]?
The Onset was 45 s.

And the Selectivity index [5]?
The Selectivity index was 1.

Which Duration [1] does the source give for COc1cc2c(cc1OC)[C@H](c1cc(OC)c(OC)c(OC)c1)[N@@+](C)(CCCOC(=O)CCCCCC(=O)OCCC[N@+]1(C)CCc3cc(OC)c(OC)cc3[C@H]1Cc1cc(OC)c(OC)c(OC)c1)CC2.[Cl-].[Cl-] here?
The Duration was 7.1 min.

What about the ED95 [6] of the same compound?
Its ED95 is 0.2 mg/kg.

What about the Onset [3] of the same compound?
Its Onset is 40 s.

Which results are given for COc1cc2c(cc1OC)[C@@H](c1cc(OC)c(OC)c(OC)c1)[N@+](C)(CCCOC(=O)CCCCCCC(=O)OCCC[N@+]1(C)CCc3cc(OC)c(OC)cc3[C@H]1Cc1cc(OC)c(OC)c(OC)c1)CC2.[Cl-].[Cl-]?
Duration [1]: 8.6 min; ED95 [7]: 0.103 mg/kg; Onset [8]: 50 s; Onset [9]: 25 s; Onset [3]: 75 s; Selectivity index [5]: 47; Duration [10]: 14.6 min; Duration [11]: 16.9 min

Which results are given for COc1cc2c(cc1OC)[C@H](c1cc(OC)c(OC)c(OC)c1)[N@@+](C)(CCCOC(=O)/C=C(\Cl)C(=O)OCCC[N@+]1(C)CCc3cc(OC)c(OC)c(OC)c3[C@H]1Cc1cc(OC)c(OC)c(OC)c1)CC2.[Cl-].[Cl-]?
Duration [1]: 13.3 min; ED95 [12]: 0.05 mg/kg; Onset [3]: 160 s

Which Duration [1] does the source give for COc1cc2c(cc1OC)[C@H](c1cc(OC)c(OC)c(OC)c1)[N@@+](C)(CCCOC(=O)C[C@H](F)C(=O)OCCC[N@+]1(C)CCc3cc(OC)c(OC)cc3[C@H]1Cc1cc(OC)c(OC)c(OC)c1)CC2.[Cl-].[Cl-] here?
Its Duration is 35 min.

And the ED95 [13]?
The ED95 was 0.05 mg/kg.

And the Onset [3]?
The Onset was 80 s.
